Measurements: ChEMBL document CHEMBL5360543, “Designed multiple ligands for the treatment of type 2 diabetes mellitus and its complications: Discovery of (5-arylidene-4-oxo-2-thioxothiazolidin-3-yl)alkanoic acids active as novel dual-targeted PTP1B/AKR1B1 inhibitors” (Eur J Med Chem, 2023)
Active and inactive are the calls of the source. The rule behind the calls is not given here.

What was measured:
[1] = biological target: T1, Tyrosine-protein phosphatase non-receptor type 1 (Homo sapiens) (UniProt P18031); assay: Inhibition of N-terminal polyHis-tagged human PTP1B1 (1 to 303 residues) expressed in Escherichia coli BL21(DE3)pLysS assessed as enzyme residual activity using pNPP as substrate at 5 uM by spectrophotometric analysis
T1 sequence (whole entry): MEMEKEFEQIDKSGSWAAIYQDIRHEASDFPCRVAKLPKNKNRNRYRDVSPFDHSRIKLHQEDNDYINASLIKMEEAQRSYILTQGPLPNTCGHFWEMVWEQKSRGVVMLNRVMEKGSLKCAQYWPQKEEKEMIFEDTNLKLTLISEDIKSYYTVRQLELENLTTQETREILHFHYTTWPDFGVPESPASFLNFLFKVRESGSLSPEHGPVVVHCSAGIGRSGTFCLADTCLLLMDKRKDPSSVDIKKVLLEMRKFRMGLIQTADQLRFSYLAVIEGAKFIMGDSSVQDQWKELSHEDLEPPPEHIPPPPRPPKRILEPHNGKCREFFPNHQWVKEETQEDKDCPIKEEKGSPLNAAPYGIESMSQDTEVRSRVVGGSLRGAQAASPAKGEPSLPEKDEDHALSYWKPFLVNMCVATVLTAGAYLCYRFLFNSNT
Summary of the method: (§1)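 His-tagged human PTP1B (1–303) from E. coli BL21(DE3)pLysS, assayed in 0.075 M β,β-dimethylglutarate pH 7.0 with 1 mM EDTA, 0.1 mM DTT and pNPP. Reaction stopped with 0.1 M KOH; p-nitrophenol read at 400 nm. IC50 from 15–16 inhibitor concentrations in triplicate, normalized to control, fitted by nonlinear regression. Single-point residual activity at 5 µM.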

[2] = biological target: T2, Aldo-keto reductase family 1 member B1 (Homo sapiens, UniProt P15121); assay: Inhibition of human recombinant AKR1B1 expressed in Escherichia coli BL21(DE3)pLysS using L-idose as substrate by NADPH oxidation based absorbance analysis
[3] = biological target: T2, Aldo-keto reductase family 1 member B1; assay: Mixed non-competitive inhibition of human recombinant AKR1B1 expressed in Escherichia coli BL21(DE3)pLysS assessed as apparent dissociation constant for EI complex using L-idose as substrate by secondary plot analysis
Summary of the method: (§2)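 AKR1B1 rates measured at varied L-idose concentrations with and without several inhibitor concentrations, then Lineweaver–Burk analysis. […] Tight binders fitted with the Morrison equation, KM for L-idose taken as 3.8 mM. At least three independent experiments.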

[4] = biological target: T2, Aldo-keto reductase family 1 member B1; assay: Mixed non-competitive inhibition of human recombinant AKR1B1 expressed in Escherichia coli BL21(DE3)pLysS assessed as apparent dissociation constant for ESI complex using L-idose as substrate by secondary plot analysis; summary of the method: as §2
[5] = biological target: T2, Aldo-keto reductase family 1 member B1; assay: Reversible inhibition of human recombinant AKR1B1 expressed in Escherichia coli BL21(DE3)pLysS assessed as recovery of enzyme activity using L-idose as substrate measured after extensive dialysis by NADPH oxidation based absorbance analysis; design: scale not given: the % may be the effect or the level left
C2C12 [6] = assay: Effect on total Akt protein expression in mouse C2C12 cells at 20 uM incubated for 15 mins in presence of insulin by SDS-PAGE analysis; format: functional, cell-based
Summary of the method: (§3)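 C2C12 cells starved 24 h, then given 10 nM insulin, 20 µM compound, or both, for 15 min. Washed in cold PBS, lysed in 1X Laemmli buffer, run on SDS-PAGE, blotted to PVDF. Probed with antibodies to phospho-Akt and total Akt, with actin as loading control. Bands quantified; triplicate, mean ± SD (n = 3).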

[7] = biological target: T3, Tyrosine-protein phosphatase non-receptor type 2 (Homo sapiens, UniProt P17706); assay: Inhibition of N-terminal polyHis-tagged human recombinant TC-PTPb (1 to 415 residues) expressed in Escherichia coli BL21(DE3)pLysS
T3 sequence (P17706 whole entry): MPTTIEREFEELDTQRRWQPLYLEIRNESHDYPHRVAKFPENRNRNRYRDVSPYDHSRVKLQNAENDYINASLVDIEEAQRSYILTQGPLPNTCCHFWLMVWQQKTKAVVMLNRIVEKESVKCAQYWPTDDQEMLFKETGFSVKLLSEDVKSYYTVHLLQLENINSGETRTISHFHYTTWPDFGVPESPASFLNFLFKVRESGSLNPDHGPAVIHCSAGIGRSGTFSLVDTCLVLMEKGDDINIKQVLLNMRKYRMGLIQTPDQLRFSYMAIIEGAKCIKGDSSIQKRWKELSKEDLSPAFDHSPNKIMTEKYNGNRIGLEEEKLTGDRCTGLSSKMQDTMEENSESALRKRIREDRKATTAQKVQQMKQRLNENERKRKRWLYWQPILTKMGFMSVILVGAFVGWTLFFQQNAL

[8] = biological target: T4, Tyrosine-protein phosphatase non-receptor type 1 (Homo sapiens, UniProt P18031); assay: Mixed non-competitive inhibition of N-terminal polyHis-tagged human PTP1B1 (1 to 303 residues) expressed in Escherichia coli BL21(DE3)pLysS assessed as apparent dissociation constant for EI complex using pNPP as substrate by Lineweaver-Burk plot analysis
T4 sequence (P18031 whole entry): T1 sequence (whole entry)
Summary of the method: (§4)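 PTP1B initial pNPP hydrolysis rates measured at seven pNPP concentrations (0.5–25 mM) and at least three inhibitor concentrations, in triplicate. Data fitted to Michaelis–Menten; KM and Vmax dependence on inhibitor analysed by Lineweaver–Burk plots.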

[9] = biological target: T2, Aldo-keto reductase family 1 member B1; assay: Ratio of Ki for human recombinant AKR1B1 expressed in Escherichia coli BL21(DE3)pLysS assessed as apparent dissociation constant for EI complex to Ki for human recombinant AKR1B1 expressed in Escherichia coli BL21(DE3)pLysS assessed as apparent dissociation constant for ESI complex; summary of the method: as §2
[10] = biological target: T5, Tyrosine-protein phosphatase non-receptor type 1 (Mus musculus) (UniProt P35821); assay: Inhibition of PTP1B in mouse C2C12 cells assessed as potentiation of insulin-induced Akt phosphorylation by measuring increase in ratio of pAkt to Akt at 20 uM treated for 15 mins in presence of insulin by western blot analysis; format: cell-based; summary of the method: as §3
T5 sequence (whole entry): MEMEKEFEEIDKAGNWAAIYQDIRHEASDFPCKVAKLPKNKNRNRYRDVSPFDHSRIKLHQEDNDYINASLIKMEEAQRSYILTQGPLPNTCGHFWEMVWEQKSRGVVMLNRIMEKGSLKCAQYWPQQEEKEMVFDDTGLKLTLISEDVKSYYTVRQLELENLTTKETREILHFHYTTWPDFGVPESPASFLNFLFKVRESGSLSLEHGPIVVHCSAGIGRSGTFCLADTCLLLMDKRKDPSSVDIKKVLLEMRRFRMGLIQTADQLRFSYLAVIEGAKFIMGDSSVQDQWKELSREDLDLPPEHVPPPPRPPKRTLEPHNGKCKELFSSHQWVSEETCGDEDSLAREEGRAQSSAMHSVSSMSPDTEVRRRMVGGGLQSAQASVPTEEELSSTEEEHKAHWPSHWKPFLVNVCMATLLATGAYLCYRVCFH

[11] = biological target: T5, Tyrosine-protein phosphatase non-receptor type 1 (Mus musculus); assay: Inhibition of PTP1B in mouse C2C12 cells assessed as increase in Akt phosphorylation by measuring increase in ratio of pAkt to Akt at 20 uM treated for 15 mins by western blot analysis; format: cell-based; summary of the method: as §3
C2C12 [12] = assay: Insulin-mimetic activity in mouse C2C12 cells assessed as stimulation of 2-NBDG uptake at 20 uM pretreated with compound and insulin for 15 mins followed by 2-NBDG addition and measured after 3 hrs by flow cytometry; format: functional, cell-based; settings: time 195.0 min
Summary of the method: (§5)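 C2C12 cells serum-starved 24 h, then 15 min with 10 nM insulin, 20 µM compound, or both. Washed, then 3 h in starvation medium containing 40 µM 2-NBDG. Trypsinized, washed, and fluorescence measured by flow cytometry. Quadruplicate; mean fluorescence ± SD.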

C2C12 [13] = assay: Insulin-mimetic activity in mouse C2C12 cells assessed as stimulation of 2-NBDG uptake at 20 uM pretreated with compound for 15 mins followed by 2-NBDG addition and measured after 3 hrs by flow cytometry; format: functional, cell-based; settings: time 195.0 min; summary of the method: as §5
[14] = biological target: T4, Tyrosine-protein phosphatase non-receptor type 1; assay: Mixed non-competitive inhibition of N-terminal polyHis-tagged human PTP1B1 (1 to 303 residues) expressed in Escherichia coli BL21(DE3)pLysS assessed as apparent dissociation constant for ESI complex using pNPP as substrate by Lineweaver-Burk plot analysis; summary of the method: as §4
[15] = biological target: T1, Tyrosine-protein phosphatase non-receptor type 1 (Homo sapiens); assay: Reversible inhibition of N-terminal polyHis-tagged human PTP1B1 (1 to 303 residues) expressed in Escherichia coli BL21(DE3)pLysS using pNPP as substrate pretreated with enzyme for 60 mins followed by 400-fold dilution with buffer containing substrate and measured after 15 mins by spectrophotometric analysis; settings: time 75.0 min
Summary of the method: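 PTP1B incubated 60 min at 37 °C with saturating inhibitor, then diluted 400-fold into assay buffer containing 2.5 mM pNPP. Stopped after 15 min with 0.2 M KOH; absorbance read at 400 nm. Normalized to enzyme diluted with DMSO; mean ± SEM (n = 3).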

C2C12 [16] = assay: Effect on total Akt protein expression in mouse C2C12 cells at 20 uM incubated for 15 mins by SDS-PAGE analysis; format: functional, cell-based; summary of the method: as §3
[17] = biological target: T4, Tyrosine-protein phosphatase non-receptor type 1; assay: Inhibition of N-terminal polyHis-tagged human PTP1B1 (1 to 303 residues) expressed in Escherichia coli BL21(DE3)pLysS using pNPP as substrate by spectrophotometric analysis; summary of the method: as §1
C2C12 [18] = assay: Cytotoxicity against mouse C2C12 cells assessed as reduction in cell viability at 20 uM incubated for 24 hrs by MTT assay; format: toxicity, cell-based; settings: c2c12, 24 h
Summary of the method: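 C2C12 myoblasts were differentiated for 96 h in DMEM with 2% horse serum, then held 24 h in complete medium with 20 µM compound, DMSO vehicle as control. MTT 0.5 mg/mL was added, cells lysed in DMSO, absorbance read, and values normalized to vehicle. Quadruplicate, mean ± SD (n = 4).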

Homo sapiens = organism: Homo sapiens; assay: Selectivity index, ratio of IC50 for inhibition of N-terminal polyHis-tagged human recombinant TC-PTPb (1 to 415 residues) expressed in Escherichia coli BL21(DE3)pLysS to IC50 for inhibition of N-terminal polyHis-tagged human PTP1B1 (1 to 303 residues) expressed in Escherichia coli BL21(DE3)pLysS

## O=C(O)CN1C(=O)/C(=C/c2ccc(OCCCc3ccccc3)cc2)SC1=S
[1]
  Activity: 79%
[2]
  IC50: 260 nM

## O=C(O)CN1C(=O)/C(=C/c2cccc(OCCCOc3ccccc3)c2)SC1=S
[1]
  Activity: 100%
[2]
  IC50: 80 nM

## O=C(O)CCN1C(=O)/C(=C/c2ccc(OCCCOc3ccccc3)cc2)SC1=S
[1]
  Activity: 74.4%
[2]
  IC50: 3900 nM

## O=C(O)CCN1C(=O)/C(=C/c2cccc(OCCCc3ccccc3)c2)SC1=S
[1]
  Activity: 67.6%
[2]
  IC50: 1200 nM

## O=C(O)CN1C(=O)/C(=C/c2cccc(OCCCc3ccccc3)c2)SC1=S
[1]
  Activity: 81%
[2]
  IC50: 50 nM

## O=C(O)CCN1C(=O)/C(=C/c2cccc(OCCCCc3ccccc3)c2)SC1=S
[3]
  Ki: 4000 nM
[4]
  Ki: 1100 nM
[5]
  Activity: > 90%
C2C12 [6]
  Activity: inactive
[7]
  IC50: 25800 nM
[8]
  Ki: 900 nM
[9]
  Ratio Ki: 2
[10]
  inhibition: Active
[2]
  IC50: 2100 nM
[11]
  inhibition: Active
C2C12 [12]
  Activity: Active
C2C12 [13]
  Activity: Active
[14]
  Ki: 6600 nM
[15]
  inhibition: Active
C2C12 [16]
  Activity: inactive
[17]
  IC50: 3200 nM
C2C12 [18]
  Activity: Non-Toxic
Homo sapiens
  Ratio IC50: 8
